Screening data (PubChem BioAssay)
Compounds with a hit are over-represented: about 2.3% of the library has one in this group of screens.
MEKK2mut PB1 HTS = signal of MEK5 binding to mutant human MEKK2 PB1 domain; bead flow cytometry, Alexa488-MEK5 binding to MEKK2 mutant; percent response, % at 10 µM; 290,000 compounds, 0.35% hits; in the data active = percent response above about 24%, passing the limit was not always enough
MEKK2wt PB1 HTS = raises or lowers MEK5 binding to wildtype human MEKK2 PB1 domain | Q9Y2U5 | bead flow cytometry, Alexa488-MEK5 binding to MEKK2 WT; actives lie on both sides | binding response (% of control), % at 10 µM | 290,000 compounds, 1.1% hits; in the data active = binding response below about 67% or above about 130%
Arrestin-AP2 inh = blocks beta-arrestin peptide binding to AP2 adaptin; 340,000 compounds, 0.31% hits; inhibition, % at 10 µM; FITC-arrestin peptide / GST-AP2 beads, flow cytometry; AP2 beta2 appendage carries R879A mutation;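 active = inhibition above a set limit, near 3 SD of compounds lacking own fluorescence, cut at about 54% in these data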;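 also: plate controls were DMSO wells for no effect and 5 µM unlabelled arrestin peptide for full effect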
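system = GST-tagged AP2 beta2-adaptin appendage (R879A) on 4 µm glutathione beads | reagent = FITC-labelled arrestin peptide probe, 50 nM final | schedule = compound with beads 12 min RT, then probe 1 h RT | signal = HyperCyt-sampled flow cytometry, FL1 channel, ex 488/em 535 nm | read-out = percent response from loss of bead-bound FITC fluorescence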
MEKK3 PB1 HTS = raises or lowers MEK5 binding to the human MEKK3 PB1 domain | Q99759 | bead-based flow cytometry, Alexa488-MEK5 binding to MEKK3; actives lie on both sides; 0 = blocked by unlabeled MEK5, 100 = vehicle | binding response (% of control), % at 10 µM | 290,000 compounds, 1.4% hits | AID 1529;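 active = binding response more than 3 SD above or below the average of its plate-row segment, actives on both sides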;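 also: Alexa488 bead fluorescence after subtracting the streptavidin-only scavenger bead signal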
Target sequence (Q99759 whole entry, looked up, the tested form may be a part): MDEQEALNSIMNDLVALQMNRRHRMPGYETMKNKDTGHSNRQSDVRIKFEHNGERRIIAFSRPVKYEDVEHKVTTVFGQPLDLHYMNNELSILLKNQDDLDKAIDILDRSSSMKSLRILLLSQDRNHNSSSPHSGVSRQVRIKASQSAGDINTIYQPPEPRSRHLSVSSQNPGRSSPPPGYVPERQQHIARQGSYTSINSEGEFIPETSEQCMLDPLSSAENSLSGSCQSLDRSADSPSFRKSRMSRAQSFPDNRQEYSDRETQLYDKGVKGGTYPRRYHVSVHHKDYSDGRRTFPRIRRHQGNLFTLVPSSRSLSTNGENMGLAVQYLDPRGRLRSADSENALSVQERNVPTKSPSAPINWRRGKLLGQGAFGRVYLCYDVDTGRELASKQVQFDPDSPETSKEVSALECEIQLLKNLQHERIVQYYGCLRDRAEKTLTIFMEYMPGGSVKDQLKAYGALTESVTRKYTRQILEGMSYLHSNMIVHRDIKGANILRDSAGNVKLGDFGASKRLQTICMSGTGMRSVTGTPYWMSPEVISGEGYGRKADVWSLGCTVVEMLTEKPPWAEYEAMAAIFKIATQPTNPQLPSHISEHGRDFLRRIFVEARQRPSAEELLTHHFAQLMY
An asterisk follows results filed as active; [ ] = remark or other dose.

Screening C=CCOc1ccc(CN(C)CC(O)COc2cccc3ccccc23)cc1 (stereo not given) returned MEKK2mut PB1 HTS 14, MEKK2wt PB1 HTS 142*, Arrestin-AP2 inh 0 and MEKK3 PB1 HTS 107.
Screening CCC1CCCCN1CCCNC(=O)c1ccc2c(c1)c(C)c(C)n2C (stereo not given) returned MEKK2mut PB1 HTS 21, MEKK2wt PB1 HTS 158*, Arrestin-AP2 inh -21 and MEKK3 PB1 HTS 99.
`COc1ccc(C(c2nnnn2CC2CCCO2)N2CCC(C(N)=O)CC2)cc1` (stereo not given) gave MEKK2mut PB1 HTS -2, MEKK2wt PB1 HTS 103, Arrestin-AP2 inh -5 and MEKK3 PB1 HTS 98.
`O=C(Nc1c2c(nn1-c1cccc(Cl)c1)CS(=O)(=O)C2)c1ccco1` gave MEKK2mut PB1 HTS -14, MEKK2wt PB1 HTS 42*[inhibitor], Arrestin-AP2 inh -5 and MEKK3 PB1 HTS 36*[inhibitor].
Screening CCOC(=O)Cc1csc(NC(=O)c2c(O)c3c(n(CC(C)C)c2=O)CCCC3)n1 returned MEKK2mut PB1 HTS 2, MEKK2wt PB1 HTS -3.0*, Arrestin-AP2 inh 4 and MEKK3 PB1 HTS 100.
Screening S=C(NCCN1CCOCC1)Nc1cccc(Cl)c1 returned MEKK2mut PB1 HTS 5, MEKK2wt PB1 HTS 110, Arrestin-AP2 inh -8 and MEKK3 PB1 HTS 112.
Cc1nn(C)cc1S(=O)(=O)Nc1ccc(F)c(F)c1 was read as MEKK2mut PB1 HTS 0, MEKK2wt PB1 HTS 98, Arrestin-AP2 inh -20 and MEKK3 PB1 HTS 98.
Screening CC1CCCCN1CCCNC(=O)C1CCN(c2nnc(-n3cccc3)s2)CC1 (stereo not given) returned MEKK2mut PB1 HTS 22, MEKK2wt PB1 HTS 150*, Arrestin-AP2 inh -5 and MEKK3 PB1 HTS 100.
For Cc1cc(=O)c2cccc(Br)c2[nH]1 the results were MEKK2mut PB1 HTS 13, MEKK2wt PB1 HTS 102, Arrestin-AP2 inh 13 and MEKK3 PB1 HTS 113.
For O=C(Nc1ccccn1)c1cccc(S(=O)(=O)N2CCCC2)c1 the results were MEKK2mut PB1 HTS -4, MEKK2wt PB1 HTS 97, Arrestin-AP2 inh -9 and MEKK3 PB1 HTS 82*[inhibitor].
For Cc1ccc(-c2cc(C(=O)NCCCN3CCCC3)c3ccccc3n2)cc1C the results were MEKK2mut PB1 HTS 11, MEKK2wt PB1 HTS 141*, Arrestin-AP2 inh -14 and MEKK3 PB1 HTS 103.
Screening CCN(CC)CCNC(=O)c1ccc(NC(=O)/C=C/c2ccc3ccccc3n2)cc1 returned MEKK2mut PB1 HTS 11, MEKK2wt PB1 HTS 0.0*, Arrestin-AP2 inh 25 and MEKK3 PB1 HTS 87.
Screening CCOc1ccc(NCc2cccn2-c2nnc(N3CCC(C(=O)NCCCN4CCCCC4CC)CC3)s2)cc1 (stereo not given) returned MEKK2mut PB1 HTS 24*, MEKK2wt PB1 HTS 133, Arrestin-AP2 inh -14 and MEKK3 PB1 HTS 104.
For CC(C)(CC(=O)O)CC(=O)NNc1ncccc1C#N the results were MEKK2mut PB1 HTS -5, MEKK2wt PB1 HTS 88, Arrestin-AP2 inh 11 and MEKK3 PB1 HTS 93.
For CCOc1ccc(C2/C(=C(\O)c3ccc(OC)c(OC)c3)C(=O)C(=O)N2c2cc(C)on2)cc1OC (stereo not given) the results were MEKK2mut PB1 HTS 12, MEKK2wt PB1 HTS 111, Arrestin-AP2 inh 21 and MEKK3 PB1 HTS 104.
CCOC(=O)c1cc(C#N)c(SCC(N)=O)[nH]c1=O was read as MEKK2mut PB1 HTS -1, MEKK2wt PB1 HTS 100, Arrestin-AP2 inh -14 and MEKK3 PB1 HTS 99.
CN(C)CCCN(C(=O)c1ccc(S(=O)(=O)N2CCc3ccccc3C2)cc1)c1nc2ccc(F)cc2s1 was read as MEKK2mut PB1 HTS 71*, MEKK2wt PB1 HTS 252*, Arrestin-AP2 inh 14 and MEKK3 PB1 HTS 116.
CC(=O)NC1CC2CCCC(C1)N2Cc1ccc(C)cc1 (stereo not given) was read as MEKK2mut PB1 HTS 14, MEKK2wt PB1 HTS 111, Arrestin-AP2 inh -1 and MEKK3 PB1 HTS 103.
`COC(=O)CCC(=O)Nc1cccc2c(NC(=O)CCC(=O)OC)cccc12` gave MEKK2mut PB1 HTS -8, MEKK2wt PB1 HTS 90, Arrestin-AP2 inh -6 and MEKK3 PB1 HTS 90.
`OC(CNCCCCNCC(O)C(F)(F)F)C(F)(F)F` (stereo not given) gave MEKK2mut PB1 HTS 1, MEKK2wt PB1 HTS 100, Arrestin-AP2 inh 1 and MEKK3 PB1 HTS 102.
For Cn1c(N)c(C#N)c2c(c1=S)CSC(C)(C)C2 the results were MEKK2mut PB1 HTS 1, MEKK2wt PB1 HTS 102, Arrestin-AP2 inh 1 and MEKK3 PB1 HTS 102.
`CCC(=O)Nc1ccc(F)c(Cl)c1` gave MEKK2mut PB1 HTS 10, MEKK2wt PB1 HTS 107, Arrestin-AP2 inh 3 and MEKK3 PB1 HTS 107.
Screening Cc1cccc(CN2C(=O)c3ccccc3S(=O)(=O)c3ccc(C(=O)NCCCN4CCCC4)cc32)c1 returned MEKK2mut PB1 HTS 15, MEKK2wt PB1 HTS 141*, Arrestin-AP2 inh 2 and MEKK3 PB1 HTS 106.
Cc1c(N=C/C=C2/N(C)c3ccccc3C2(C)C)c(=O)n(-c2ccccc2)n1C was read as MEKK2mut PB1 HTS 1, MEKK2wt PB1 HTS -5.0*, Arrestin-AP2 inh 8 and MEKK3 PB1 HTS 76.
`Cc1cc2cc(CN(Cc3cccs3)C(=S)NCc3ccco3)c(=O)[nH]c2cc1C` gave MEKK2mut PB1 HTS -2, MEKK2wt PB1 HTS 96, Arrestin-AP2 inh -6 and MEKK3 PB1 HTS 94.
Screening C=CCN1C(=O)/C(=C/C=C2/N(CC)c3ccc(S(=O)(=O)N(C)C)cc3N2CC)SC1=S returned MEKK2mut PB1 HTS -17, MEKK2wt PB1 HTS 36*[inhibitor], Arrestin-AP2 inh 13 and MEKK3 PB1 HTS 65.
Screening CC1Cc2ccccc2N1C(=O)COC(=O)c1ccc(Cl)c(S(=O)(=O)N2CCOCC2)c1 (stereo not given) returned Arrestin-AP2 inh 20.
For O=C(COC(=O)CCc1c[nH]c2ccccc12)NC(c1ccccc1)c1ccccc1 the results were MEKK2mut PB1 HTS 0, MEKK2wt PB1 HTS 103, Arrestin-AP2 inh -4 and MEKK3 PB1 HTS 136*.
For Cc1cccc(Cn2c(=O)c3c(nc4n3CCN4Cc3ccco3)n(C)c2=O)c1 the results were MEKK2mut PB1 HTS -16, MEKK2wt PB1 HTS 2.0*[inhibitor], Arrestin-AP2 inh 7 and MEKK3 PB1 HTS 2.0*[inhibitor].
For COC(=O)c1ccc(CN(C)S(=O)(=O)c2cccs2)cc1 the results were MEKK2mut PB1 HTS -1, MEKK2wt PB1 HTS 96, Arrestin-AP2 inh -2 and MEKK3 PB1 HTS 100.
Screening CC(=O)Nc1ccc(S(=O)(=O)N(C)Cc2ccccc2)cc1 returned MEKK2mut PB1 HTS -1, MEKK2wt PB1 HTS 108, Arrestin-AP2 inh -3 and MEKK3 PB1 HTS 104.
For O=C(COc1ccc([N+](=O)[O-])cc1)Nc1ccc2c(c1)nc1n2CCOC1 the results were MEKK2mut PB1 HTS 1, MEKK2wt PB1 HTS 104, Arrestin-AP2 inh -6 and MEKK3 PB1 HTS 104.
C/C(=N/NC(=O)c1cccc(N2CCCC2=O)c1)c1ccncc1 was read as MEKK2mut PB1 HTS 3, MEKK2wt PB1 HTS -5.0*, Arrestin-AP2 inh -14 and MEKK3 PB1 HTS 102.
CN(C)CCN(C(=O)c1ccc(C(=O)c2ccccc2)cc1)c1nc2cc3c(cc2s1)OCO3 was read as MEKK2mut PB1 HTS 22, MEKK2wt PB1 HTS 140*, Arrestin-AP2 inh 53 and MEKK3 PB1 HTS 106.
`COc1cccc(Nc2nc(-c3sc(NC(=O)CC(C)C)nc3C)cs2)c1` gave MEKK2mut PB1 HTS 2, MEKK2wt PB1 HTS 109, Arrestin-AP2 inh 3 and MEKK3 PB1 HTS 105.
